High-throughput results from PubChem.
Sampled rows, rich in hits. Any-hit rate of the full collection: about 1.9%.
beta cell repl = inducers of beta-cell replication in MIN6 cells; MIN6 cells proliferation, ATPlite luminescence, 48 h; cells starved in 0.2% serum; 100% = growth in 10% serum; proliferation, % at 10 µM; 330,000 tested, 0.29% active;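 active = compounds whose signal lies at least 3.5 SD above the mean of all wells on their plate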
proKLK7 act = activators of human kallikrein-7 zymogen; purified proKLK7, EDANS-DABCYL substrate fluorescence; 100% is mature enzyme control, 0% vehicle; activation, % at 7 µM; 370,000 tested, 0.9% active; AID 652039;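 active = activation above the mean of all tested compounds plus 3 SD, computed per campaign excluding outliers beyond control limits, cut at about 13% in these data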
Target sequence (P49862 whole entry, looked up): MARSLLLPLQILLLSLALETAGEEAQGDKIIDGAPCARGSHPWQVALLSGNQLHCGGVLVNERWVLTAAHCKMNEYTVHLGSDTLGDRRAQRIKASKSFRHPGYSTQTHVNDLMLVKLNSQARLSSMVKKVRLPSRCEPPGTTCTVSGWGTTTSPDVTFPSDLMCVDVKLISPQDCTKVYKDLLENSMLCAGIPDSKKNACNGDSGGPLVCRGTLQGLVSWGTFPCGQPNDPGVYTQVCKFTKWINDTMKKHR
Yeast superoxide = yeast age-related superoxide inhibition as caloric restriction mimetic. S. cerevisiae aged cells, superoxide DHE fluorescence; stronger effect = lower value. superoxide response (% of plate mean), % at 10 µM. 330,000 tested, 0.18% active. AID 2690;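 active = superoxide response under a set limit, about three screen SD below normal, cut at about 65% in these data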;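 note: yeast aged for seven days with compound at 30 °C before DHE staining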
V-ATPase pH = regulators of yeast V-ATPase proton transport | 350,000 tested, 0.37% active | AID 504577 | S. cerevisiae, pHLuorin cytosolic pH fluorescence | response, % at 10 µM; in the data active = response mostly above about 7.3%, no sharp cut-off; inactive = mostly below about 5.4%; note: actives read high
Rce1 inhib = blocks yeast Ras-converting enzyme | 290,000 tested, 0.27% active | AID 2563 | Q03530 | yeast membranes, quenched prenylated peptide cleavage fluorescence | calls only;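 active = fall in fluorescence gain of 50% or more versus controls, with final raw signal at or below 3038400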
Target sequence (Q03530 whole entry, looked up): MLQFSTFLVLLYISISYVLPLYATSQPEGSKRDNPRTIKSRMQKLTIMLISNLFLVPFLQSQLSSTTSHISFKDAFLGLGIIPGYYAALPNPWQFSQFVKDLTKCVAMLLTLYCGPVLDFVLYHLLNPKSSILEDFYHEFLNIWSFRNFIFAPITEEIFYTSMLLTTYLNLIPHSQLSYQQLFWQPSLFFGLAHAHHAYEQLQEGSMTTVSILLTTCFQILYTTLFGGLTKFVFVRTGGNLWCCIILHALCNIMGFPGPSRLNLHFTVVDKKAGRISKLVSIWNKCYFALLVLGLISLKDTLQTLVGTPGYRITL
T cell HTS = T cell immune modulators affecting CD8 T cell-vesicle binding; 330,000 tested, 0.068% active; 2C CD8+ T cell-vesicle binding, flow cytometry; stronger effect = lower value; response (vesicle binding), % at 7 µM;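 active = response, share of CD8 T cells binding vesicles, and their 90th percentile fluorescence all below set limits, cut at about 80% in these data, passing the limit was not always enough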;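 note: values below 100% mean blocked vesicle binding to the CD8+ T cells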
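material = purified 2C TCR transgenic mouse naive CD8+ T cells | controls = Unloaded micro-vesicles (low), QL9 vesicles with 0.7% DMSO (high) | detection = cytometric PE anti-B7-1 and Alexa647 anti-CD8 signals after 1% paraformaldehyde fixation | incubation = binding step 1.5 h, 37 °C, antibody labelling 20 min, ice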
V-ATPase pH SP = modulates yeast V-ATPase proton transport; shares compounds with V-ATPase pH; S. cerevisiae pHLuorin cytosolic pH; response, % at 10 µM; 980 tested, 2% active; AID 602197; in the data active = response above about 24%
Numbers stand for hits; – = inactive; · = not tested or not shown.

SMILES	beta cell repl	proKLK7 act	Yeast superoxide	V-ATPase pH	Rce1 inhib	T cell HTS	V-ATPase pH SP
O=C(c1ccc([N+](=O)[O-])o1)N1CCN(c2nc3ccc(F)cc3s2)CC1	–	–	–	67	–	–	41
CC(C)N(C(=O)CSc1nnnn1C1CCCC1)C(C)C	–	–	–	8.1	–	·	–
COc1ccc(C(=O)NCCn2cc(SCC(=O)NCC3CCCO3)c3ccccc32)cc1OC (stereo unspecified)	–	–	–	8.1	–	–	–
CCn1c(SCC(=O)Nc2nc3ccccc3s2)nnc1-c1ccc(Br)cc1	–	–	–	15.4	–	–	–
Cc1cc2c(cc1C)-n1nnnc1C(N(C)Cc1ccccc1)C(=O)N2 (stereo unspecified)	·	–	·	·	·	·	·
O=C(Cc1ccc2c(c1)OCCO2)N1CCN(S(=O)(=O)c2ccccc2C(F)(F)F)CC1	–	–	–	12	–	–	–
CCn1c(SCC(=O)N2CCc3ccccc32)nc2c(c1=O)SC(C)C2 (stereo unspecified)	–	·	–	·	–	–	·
C[C@H](O)[C@@H]1CN2CCc3ccc(-c4ccc5c(c4)OCO5)cc3[C@@H]2C[C@@H]1N(C)Cc1cc(Cl)cc(Cl)c1	·	–	·	·	·	·	·
COC(=O)c1ccccc1SCC(=O)Nc1ccc(N2CCOCC2)cc1	–	–	–	–	–	–	·
Cc1ccc(CNC2=NCCCCC2)n1C	–	–	–	11.4	–	–	–
CC(C)(C)c1ccc(C(=O)NCC(=O)N2CCCCCC2)cc1	–	–	–	–	–	–	·
COCC(=O)N(C)C[C@H]1Oc2ncc(C#C[C@H](C)O)cc2C(=O)N([C@@H](C)CO)C[C@H]1C	·	–	·	–	·	·	·
CN(CC1COc2ccccc2O1)C(=O)Cn1cc(C(F)(F)F)ccc1=O (stereo unspecified)	–	–	–	–	·	–	·
COc1cc2cc(C(=O)N3CCN(Cc4ccc5c(c4)OCO5)CC3)[nH]c2cc1OC	–	–	–	–	–	–	·
N#Cc1nc(-c2ccco2)oc1NCc1ccco1	–	–	–	–	–	–	·
NC(=O)CC(NC(=O)c1ccc(Br)cc1)c1ccc(N2CCCCCCC2)c([N+](=O)[O-])c1 (stereo unspecified)	–	–	–	–	–	–	·
CCCCS(=O)(=O)N1CCCc2nc(CC)c(CC)cc21	·	–	·	·	·	·	·
COc1ccc(C(CNC(=O)c2ccc(S(=O)(=O)Nc3cccc(C)c3C)cc2)N2CCOCC2)cc1 (stereo unspecified)	·	–	·	–	·	·	·
O=C1NC(c2ccccc2)(c2ccccc2)C(=O)N1CNc1ccccn1	·	–	·	·	·	·	·
CN1C(=O)c2ccccc2NC(=O)[C@]12O[C@@H]2c1cccc(O)c1	–	–	–	–	–	–	·
Cc1ccc(S(=O)(=O)N2CCC(C(=O)N/N=C/c3cccn3C)CC2)cc1	–	–	–	11.4	·	–	–
COCCCNC(=O)Cc1c(C)c2c(cc(C)c3c(C(C)(C)C)coc32)oc1=O	–	–	–	–	–	–	·
COc1ccc(NC(=O)c2sc3nc(C)cc(C)c3c2N)c(OC)c1	–	–	–	–	–	–	·
CCOC(=O)C1CSCCS(=O)(=O)N1Cc1ccccc1F (stereo unspecified)	·	–	·	·	·	·	·
O=C(Oc1ccc2c(-c3ccccc3)cc(=O)oc2c1)c1cccs1	–	–	–	–	–	–	·
SMILES	beta cell repl	proKLK7 act	Yeast superoxide	V-ATPase pH	Rce1 inhib	T cell HTS	V-ATPase pH SP
Cc1ccc(NC(=O)COc2cccnc2[N+](=O)[O-])cc1S(=O)(=O)N1CCCCC1	–	–	–	56.6	–	–	–
CNCc1cc(Cl)cc(OC)c1OC(C)C	·	–	·	7.7	–	·	–
COC(=O)C1=C(\O)CCCC/C=C\1C(=O)O	·	–	·	–	·	·	·
O=C(O)C1CCC1C(=O)Nc1nc(-c2ccc(Cl)s2)cs1 (stereo unspecified)	–	–	–	12.4	–	–	–
COc1cccc(-c2ccc3c(c2)O[C@H](CN(C)C(=O)c2ccccc2F)[C@H](C)CN([C@H](C)CO)S3(=O)=O)c1	·	–	·	–	·	·	·
O=C(O)/C=C/c1cn(-c2ccccc2)nc1-c1ccc2c(c1)OCCO2	–	–	–	–	–	–	·
O=C(NCc1ccco1)Nc1ccc(Br)cc1	–	–	–	11	–	–	–
CC1(C)CC(=O)C(C(C2=C(O)CC(C)(C)CC2=O)c2cccc(O)c2)C(=O)C1 (stereo unspecified)	–	–	–	–	·	–	·
C=CCNC(=O)c1ccccc1NC(=O)COc1ccc(OC)cc1	–	–	–	–	–	–	·
NC(=O)c1ccccc1OCC(=O)Nc1ccc2c(c1)OCCO2	–	–	·	7.3	·	·	–
Cc1nn(Cc2c(F)c(F)c(F)c(F)c2F)c(C)c1NC(=O)c1ccc(COc2ccccc2Cl)cc1	·	–	·	16.2	–	·	–
COc1ccc(NS(=O)(=O)CC(C)C)c(OC)c1	–	–	–	11.3	–	–	–
CCn1cc(C(=O)NCc2ccco2)c(=O)c2ccc(C)nc21	–	–	–	6.7	–	–	–
N#Cc1c(NC(=O)Cn2nc(C(F)(F)F)c3c2CCCC3)sc2c1CCC2	–	–	–	10	–	–	–
CCCN(CCC)CCCNC(=O)c1cc2c(-c3ccc(OC)c(OC)c3)nn(C)c2s1	–	–	–	–	–	–	·
Cc1ccc(C(=O)c2sc3c(c2N)c(=O)[nH]c(=O)n3CCc2ccccc2)cc1	–	–	–	–	–	–	·
FC(F)(F)c1ccc(Cn2ccc3ccc(-c4ccc5ccn(Cc6ccccc6)c5c4)cc32)cc1	·	–	·	·	·	·	·
COc1ccc(C(=O)COc2ccc3ccc(=O)oc3c2)cc1	–	–	–	–	–	–	·
O=C(CCC1CCN(C(=O)CC2=CCCCC2)CC1)NCc1ccc(F)cc1	·	–	·	7.1	·	·	–
COC(=O)[C@]12C[C@H](CC(=O)NCCC(C)C)C(=O)N(Cc3cccc4ccccc34)C1=C[C@H](C(C)(C)C)O[C@@H]2C	·	–	·	·	·	·	·
O=S(=O)(c1cccc2ccccc12)N1CCCCC1	–	–	·	–	–	·	·
CCn1c(SCC(=O)NCC(=O)Nc2ccc(F)cc2)nnc1-c1cccs1	–	–	–	8.6	–	–	–
CC1(C)CC(=O)C(C(C2=C(O)CC(C)(C)CC2=O)c2cccs2)C(=O)C1 (stereo unspecified)	–	·	–	10.7	–	–	35.5
COc1cc(/C=N/NC2=NC(C)(C)Cc3ccccc32)cc(OC)c1OC	–	–	–	8.2	–	–	–
CC(C)(C)c1ccc(C(O)c2ncc(-c3cccc(F)c3)[nH]2)cc1 (stereo unspecified)	·	–	·	·	·	·	·
c1ccc(CNC2=NCCCCC2)cc1	–	–	–	–	–	–	·
O=C(CN1Cc2ccccc2C1=O)Nc1ccc2c(c1)OCCO2	–	–	–	11	–	–	–
